Molecules are shown by their SMILES. Changes are numbered by the printed parent chain.

Assay [1] deals with T1, Med25 AcID (Homo sapiens, UniProt Q71SY5).
T1 sequence (Q71SY5 389-543 limits assumed): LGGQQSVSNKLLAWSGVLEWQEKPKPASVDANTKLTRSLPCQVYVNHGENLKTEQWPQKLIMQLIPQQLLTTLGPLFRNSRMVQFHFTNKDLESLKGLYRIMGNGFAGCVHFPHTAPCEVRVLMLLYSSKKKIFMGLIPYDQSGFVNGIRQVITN
Put plainly: Mass spectrometry. It is filed as binding. The settings on record: mass spectrometry.

Assay [2] deals with T2, Med25 AcID fl-VP16(465–490) (Homo sapiens, UniProt Q71SY5).
T2 sequence (Q71SY5 389-543 limits assumed): T1 sequence (Q71SY5 389-543 limits assumed)
It is filed as binding.

Another assay addresses IBiD ACTR (Homo sapiens, UniProt Q92793). It is filed as binding.
For assay [3], the target named is T3, Med25 ETV5 complex (Homo sapiens, UniProt Q71SY5).
T3 sequence (Q71SY5 1-747): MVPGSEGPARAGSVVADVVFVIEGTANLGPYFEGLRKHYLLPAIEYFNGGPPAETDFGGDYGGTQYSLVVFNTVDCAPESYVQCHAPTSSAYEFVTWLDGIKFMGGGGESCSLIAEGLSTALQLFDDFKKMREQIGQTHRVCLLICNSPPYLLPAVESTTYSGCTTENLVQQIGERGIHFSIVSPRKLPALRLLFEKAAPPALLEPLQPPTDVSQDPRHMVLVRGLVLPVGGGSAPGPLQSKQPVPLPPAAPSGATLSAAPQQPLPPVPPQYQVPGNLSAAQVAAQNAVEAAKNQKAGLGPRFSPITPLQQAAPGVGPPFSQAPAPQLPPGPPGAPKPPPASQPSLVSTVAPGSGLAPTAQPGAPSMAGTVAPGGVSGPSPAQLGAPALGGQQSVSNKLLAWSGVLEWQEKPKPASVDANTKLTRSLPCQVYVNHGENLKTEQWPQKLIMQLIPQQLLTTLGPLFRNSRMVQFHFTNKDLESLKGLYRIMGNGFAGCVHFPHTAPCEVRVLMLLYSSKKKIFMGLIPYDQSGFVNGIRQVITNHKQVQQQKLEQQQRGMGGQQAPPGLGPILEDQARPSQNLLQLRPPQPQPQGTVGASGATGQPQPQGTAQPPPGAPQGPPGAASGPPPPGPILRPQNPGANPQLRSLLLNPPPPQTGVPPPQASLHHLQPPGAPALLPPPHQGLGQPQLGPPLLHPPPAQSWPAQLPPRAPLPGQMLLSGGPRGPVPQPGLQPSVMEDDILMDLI
In words: Co-immunoprecipitation of ETV5 with Med25 in HeLa cells. It is filed as cell-based. The settings on record: 25 μM NA.

Assay [4] addresses T4, Med25 AcID (Homo sapiens, UniProt Q71SY5, K520R).
T4 sequence (Q71SY5 394-543 K520R): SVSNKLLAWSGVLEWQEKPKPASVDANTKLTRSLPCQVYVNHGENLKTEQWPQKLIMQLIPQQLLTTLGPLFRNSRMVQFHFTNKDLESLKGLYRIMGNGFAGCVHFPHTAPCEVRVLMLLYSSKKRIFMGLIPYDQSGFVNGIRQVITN
In words: Mass spectrometry. It is filed as binding. The settings on record: Med25 K520R mutant.

Assay [5] concerns the target T5, Med25 AcID (Homo sapiens, UniProt Q71SY5, K519R).
T5 sequence (Q71SY5 394-543 K519R): T4 sequence (Q71SY5 394-543 K520R) with K126R, R127K
In words: Mass spectrometry. The assay is classed as binding. The settings on record: Med25 K519R mutant.

For the next assay, the system named is MDA-MB-231 cells. Put plainly: Isobologram synergy with lapatinib, cell viability assay. It is filed as cell-based. The settings on record: fixed dose ratios, 2 days, MTT.
In a further assay the test system is MMP2 transcript. In words: qPCR analysis of MMP2 transcript levels in VARI068 cells. The assay is classed as cell-based. The settings on record: normalized to RPL19. A digest of the protocol:
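Test compound- or vehicle-treated cells were assayed by qPCR for MMP2 transcript, normalized to reference gene RPL19. Runs were technical triplicates in biological duplicate and averaged.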

In another assay the target is T6, full-length Med25 (Homo sapiens, UniProt Q71SY5).
T6 sequence (Q71SY5 1-747): T3 sequence (Q71SY5 1-747)
Put plainly: Cellular thermal shift assay in HeLa cell nuclear extracts. It is filed as cell-based. The settings on record: 25 μM NA. A digest of the protocol: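 HeLa cell nuclear extracts were dosed with 25 μM test compound or an equivalent amount of DMSO vehicle. Samples were then heated across a range of temperatures to assess thermal stabilization of Med25.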

A further assay addresses T7, Med25 AcID ETV5 (Homo sapiens, UniProt Q71SY5).
T7 sequence (Q71SY5 389-543 limits assumed): T1 sequence (Q71SY5 389-543 limits assumed)
In words: Fluorescence polarization inhibition of Med25 AcID ETV5 interaction. The conditions noted are these: H1 binding surface. For orientation: In fluorescence polarisation assays a small probe gives low polarisation when free and higher when bound to something large.

Assay [6] has as its target T3, Med25 ETV5 complex. Put plainly: Co-immunoprecipitation of ETV5 with Med25 in VARI068 cells. It is filed as cell-based. Put shortly: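 Cells were treated with test compound. ETV5 was co-immunoprecipitated with Med25 and detected by Western blot.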
The target of the next assay is T8, Med25 ATF6α (Homo sapiens, UniProt Q71SY5).
T8 sequence (Q71SY5 389-543 limits assumed): T1 sequence (Q71SY5 389-543 limits assumed)
In words: Fluorescence polarization inhibition of Med25 ATF6α interaction. The conditions noted are these: H2 binding surface.

Take `COc1cc(C)c(C(=O)Oc2cc(C)c(C(=O)O)c(O)c2C)c(O)c1C=O` [baeomycesic acid]: the “covalent adduct formation with Med25 AcID” value (shortened to “covalent adduct formation”) on Med25 AcID [1] is listed as “covalent adducts with Med25 were observed”.
Usually IC50 stands for the point on the concentration scale where inhibition reaches its midpoint. Turning to `COc1cc(C(=O)O)c2c(c1C)OC(=O)c1c(C)cc(O)c(C=O)c1O2` [PA, psoromic acid], in [2], inhibition was half-maximal at 3.9 ± 0.3 µM (IC50).
Still for that read-out and setting: the same measure for `COc1cc(C)c2c(c1C=O)Oc1c(c(C)c(O)c3c1C(O)OC3=O)OC2=O` (centres unmarked) [Stictic acid]: above 250 µM.
As for `O=Cc1ccccc1O` [salicylaldehyde], the “covalent adduct formation” value on Med25 AcID [1] is “efficiently labels Med25 AcID”. The “impact on binding of activators to Med25 AcID” value in [2] is on record as “does not impact binding of activators”.
At IBiD ACTR, `Cc1cc(O)c(C=O)c2c1C(=O)Oc1c(C)c(O)c3c(c1O2)C(O)OC3=O` (centres unmarked) [NA, norstictic acid] showed an IC50 above 250 µM. In addition, the “formation of Med25 ETV5 complex” value is “blocks the formation of the Med25 ETV5 complex” at Med25 ETV5 complex [3] and “blocks the Med25 ETV5 complex” on Med25 ETV5 complex [6]. Also, the “reduction in mass abundance of the NA covalent adduct” value at Med25 AcID [4] worked out at 22%. Also, at Med25 AcID [5], the “reduction in mass abundance of the +1 covalent adduct” value is on record as 53%. For the same molecule, the “covalent adduct formation” value on Med25 AcID [1] was “concentration-dependent covalent adduct(s)”. For the same molecule, in the assay on MDA-MB-231 cells, the synergy with lapatinib entry is recorded as “strong synergy was observed”. In the assay with MMP2 transcript, the “MMP2 transcript levels relative to vehicle” value is given as “substantial downregulation of MMP2”. Moreover, on full-length Med25, the “thermal stabilization of endogenous Med25” value was “stabilizes endogenous Med25 protein”. Moreover, the “inhibition of Med25 PPI with ETV5” value on Med25 AcID ETV5 was “inhibits”. The “time at which significant inhibition was observed” value in assay [2] (time-course experiment) amounted to 5 min. In addition, on Med25 ATF6α, the “inhibition of Med25 PPI with ATF6α” value is recorded as “inhibits”.

Source of the values: article PMC8717358 (Journal of the American Chemical Society, 2021).
